Test results reported in ChEMBL document CHEMBL2429765 (J Med Chem, 2013).

Experiments:
in vitro = conditions: human, liver microsomes
[1] = Plasma clearance in rat; type: ADME, organism-based
[2] = Oral bioavailability in rat; type: ADME, organism-based; conditions: in vivo
[3] = Half life in rat; type: ADME, organism-based; conditions: in vivo
[4] = Volume of distribution at steady state in rat; type: ADME, organism-based; conditions: in vivo, read-out: Vdss
[5] = Partition coefficient of the compound at pH 7.4; type: physicochemical; conditions: octanol/water
Procedure, shortened: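 cLogD at pH 7.4 calculated with ACD pchbat version 9.3.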

| Structure (SMILES) | microsomal CLint at 0.5 h, 1 µM (in vitro) [µL/min/mg] | other results |
| --- | --- | --- |
| N#Cc1cccc(-c2ccc3nnc(Cc4ccc5ncccc5c4)n3n2)c1 | 22.7 | – |
| C[C@@H](c1c[nH]c2ncccc12)c1nnc2ccc(-c3ccc(C#N)cc3)nn12 | 28 | – |
| CCNc1ccc2nnc([C@@H](C)c3c[nH]c4ncccc34)n2n1 | 18 | – |
| Nc1ccc2nnc(Cc3ccc4ncccc4c3)n2n1 | < 7.6 | – |
| CN(C)c1ccc2nnc(Cc3ccc4ncccc4c3)n2n1 | 35 | – |
| C[C@@H](c1ccc2ncccc2c1)c1nnc2ccc(-c3cccc(C#N)c3)nn12 | 17.9 | clearance [1]: 22 mL/min/kg; bioavailability [2]: 13%; half-life [3]: 4.8 h; Vd [4]: 4.9 L/kg; logD [5]: 2.8 |
| C[C@@H](c1ccc2ncccc2c1)c1nnc2ccc(-c3ccc(C#N)cc3)nn12 | 12.1 | – |
| C[C@@H](c1ccc2ncccc2c1)c1nnc2ccc(-c3ccccc3C#N)nn12 | 23.1 | – |
| C[C@@H](c1ccc2ncccc2c1)c1nnc2ccc(-c3ccc4c(c3)OCCO4)nn12 | 304 | – |
| CCS(=O)(=O)c1ccc(-c2ccc3nnc([C@@H](C)c4ccc5ncccc5c4)n3n2)cc1 | 10.4 | – |
| C[C@@H](c1ccc2ncccc2c1)c1nnc2ccc(-c3ccc(S(C)(=O)=O)cc3)nn12 | < 7.6 | – |
| C[C@@H](c1ccc2ncccc2c1)n1nnc2ncc(-c3cnn(C)c3)nc21 | < 7.6 | – |
| C[C@@H](c1ccc2ncccc2c1)n1nnc2ncc(-c3cnn(CCO)c3)nc21 | < 7.6 | – |
| Cn1cc(-c2ccc3nnc(Cc4c[nH]c5ncccc45)n3n2)cn1 | < 7.6 | – |
| C[C@@H](c1c[nH]c2ncccc12)c1nnc2ccc(-c3cnn(C)c3)nn12 | < 7.6 | – |
| Fc1ccc(-c2ccc3nnc(Cc4ccc5ncccc5c4)n3n2)cc1F | 13.4 | – |

Second part, led by results:

| microsomal CLint at 0.5 h, 1 µM (in vitro) [µL/min/mg] | Structure (SMILES) | other results |
| --- | --- | --- |
| 25 | CC(C)Nc1ccc2nnc([C@@H](C)c3c[nH]c4ncccc34)n2n1 | – |
| < 7.6 | C[C@@H](c1ccc2ncccc2c1)c1nnc2ccc(-c3cnn(C)c3)nn12 | clearance [1]: 21 mL/min/kg; bioavailability [2]: 58%; half-life [3]: 1.9 h; Vd [4]: 3.5 L/kg; logD [5]: 2.05 |
| 13.4 | C[C@@H](c1ccc2ncccc2c1)c1nnc2ccc(-c3ccc(F)c(F)c3)nn12 | clearance [1]: 31 mL/min/kg; bioavailability [2]: 52%; half-life [3]: 3.6 h; Vd [4]: 3.6 L/kg; logD [5]: 3.07 |
| 281 | COc1ccc(-c2ccc3nnc([C@@H](C)c4ccc5ncccc5c4)n3n2)cc1F | – |
| 304 | COc1ccc(-c2ccc3nnc([C@@H](C)c4ccc5ncccc5c4)n3n2)cc1C | – |
| 81.8 | Cc1cccc(-c2ccc3nnc([C@@H](C)c4ccc5ncccc5c4)n3n2)c1 | – |
| 12.2 | CNC(=O)c1ccc(-c2ccc3nnc([C@@H](C)c4ccc5ncccc5c4)n3n2)cc1 | – |
| 232 | C[C@@H](c1ccc2ncccc2c1)c1nnc2ccc(-c3ccc(N(C)C)nc3)nn12 | – |
| 20.2 | CC(C)Nc1ccc2nnc([C@@H](C)c3ccc4ncccc4c3)n2n1 | – |
